# How the values were obtained:
# [1] = Lipophilicity, log D at pH 7.4; type: physicochemical; conditions: buffer
# [2] = Dissociation constant, pKa of the compound; type: physicochemical
# How it was run: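 Potentiometric co-solvent titration in 0.15 mol/L KCl over pH 2.0–11.0 at 25 °C. Methanol co-solvent at varying proportions; 0.5 mol/L KOH and HCl as titrants. Aqueous pKa obtained by linear extrapolation to 0% co-solvent (Yasuda–Shedlovsky plot).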
# [3] = Lipophilicity, log P of the compound; type: physicochemical; conditions: octanol/water
# [4] = Inhibition of H+/K+ ATPase in hog gastric mucosa by competitive binding assay; type: tissue-based, Sus scrofa
# How it was run: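 Competitive binding assay using H+/K+-ATPase prepared from hog gastric mucosa; activity reported as −log IC50.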
Structure (SMILES),logD [1],pKa [2],logP [3],Log IC50 [4]
COCCNC(=O)c1cc(N[C@H]2c3ccccc3C[C@@H]2O)c2nc(C)c(C)n2c1,3.41,6.01,3.43,-4.7
COc1cccc2c1[C@H](Oc1cc(C(=O)N(C)C)cn3c(C)c(C)nc13)[C@@H](O)C2,2.27,6.27,2.3,-5.7
CNC(=O)c1cc(N[C@H]2c3ccccc3C[C@@H]2O)c2nc(C)c(C)n2c1,3.39,5.97,3.4,-5.4
Cc1nc2c(O[C@H]3c4ccccc4C[C@@H]3O)cc(C(=O)N(C)C)cn2c1C,2.16,6.21,2.2,-5.7

# The remaining lines, values ahead:
logD [1],pKa [2],logP [3],Log IC50 [4],Structure (SMILES)
4.93,6.1,4.95,-6.2,CCc1cccc(C)c1CNc1cc(C(N)=O)cn2c(C)c(C)nc12
2.56,6.22,2.59,-6.9,Cc1cccc2c1[C@H](Oc1cc(C(=O)N(C)C)cn3c(C)c(C)nc13)[C@@H](O)C2
3.09,5.97,3.11,-4.8,Cc1nc2c(N[C@H]3c4ccccc4C[C@@H]3O)cc(C(N)=O)cn2c1C
2.82,6.24,2.85,-6.3,Cc1nc2c(N[C@H]3c4ccccc4C[C@@H]3O)cc(C(=O)N(C)C)cn2c1C
